Test results taken from ChEMBL document CHEMBL4270516, “Screening serine/threonine and tyrosine kinase inhibitors for histidine kinase inhibition” (Bioorg Med Chem, 2018).
pIC50: −log10 of the molar value. Activity calls are given as the source filed them. The rule behind the calls is not given here.

How the values were obtained:
[1] = Inhibition of Thermotoga maritima HK853 autophosphorylation using compound at non-aggregating concentration after 30 mins in presence of [gamma-33P]-ATP by phosphorescence-based assay
How it was run: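 Coupled competition-aggregation assay with HK853 (T. maritima) and VicK (S. pneumoniae); enzymatic autophosphorylation followed with [γ-33P]ATP.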

Thermotoga maritima [2] = experiment: Inhibition of ADP-BODIPY binding to Thermotoga maritima HK853 at 100 uM by fluorescence polarization assay
[3] = Inhibition of ADP-BODIPY binding to Thermotoga maritima HK853 in presence of Triton X-100 by fluorescence polarization assay
Thermotoga maritima [4] = experiment: Induction of Thermotoga maritima HK853 aggregation up to 500 uM in presence of glutaraldehyde by PAGE analysis
[5] = Inhibition of ADP-BODIPY binding to Thermotoga maritima HK853 by fluorescence polarization assay
[6] = test system: Sensor histidine kinase VicK/WalK (Streptococcus pneumoniae); experiment: Induction of Streptococcus pneumoniae VicK aggregation up to 500 uM in presence of glutaraldehyde by PAGE analysis
Pseudomonas aeruginosa [7] = experiment: Antibiofilm activity against methicillin-sensitive Pseudomonas aeruginosa PAO1 at 112.5 to 500 uM after 18 hrs by crystal violet staining-based assay; assay type: functional, organism-based
How it was run: (§1)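 Biofilm formation by S. aureus and P. aeruginosa quantified by crystal violet staining, compared against DMSO-treated bacteria.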

Pseudomonas aeruginosa [8] = experiment: Bactericidal activity against methicillin-sensitive Pseudomonas aeruginosa PAO1 at 400 uM after 18 hrs by resazurin-dye based fluorescence assay; assay type: functional, organism-based
How it was run: (§2)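 Viability of methicillin-sensitive S. aureus and P. aeruginosa after treatment, judged by optical density and resazurin indicator dye relative to a DMSO control.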

Staphylococcus aureus [9] = experiment: Antibiofilm activity against methicillin-sensitive Staphylococcus aureus MSSA 447 at 112.5 to 500 uM after 18 hrs by crystal violet staining-based assay; assay type: functional, organism-based; how it was run: as §1
[10] = Inhibition of ADP-BODIPY binding to Thermotoga maritima HK853 after day 2 by fluorescence polarization assay
Staphylococcus aureus [11] = experiment: Bactericidal activity against methicillin-sensitive Staphylococcus aureus MSSA 447 at 400 uM after 18 hrs by resazurin-dye based fluorescence assay; assay type: functional, organism-based; how it was run: as §2
[12] = Inhibition of ADP-BODIPY binding to Thermotoga maritima HK853 after day 1 by fluorescence polarization assay

Question: With `Nc1ncnc2c1ncn2[C@@H]1O[C@H](COP(=O)(O)OP(=O)(O)O)[C@@H](O)[C@H]1O` [ADENOSINE DIPHOSPHATE] as the compound, how does the pIC50 [1] read?
Answer: 4.86

Question: With `O=C1N=C(N[C@H](CO)c2ccccc2)S/C1=C\c1ccc2ncccc2c1` as the compound, how does the inhibition (Thermotoga maritima [2]) read?
Answer: 65.5%

Question: What about the pIC50 [3] of the same compound?
Answer: 4.92

Question: What about the pIC50 [1] of the same compound?
Answer: 3.55

Question: What about the Activity (Thermotoga maritima [4]) of the same compound?
Answer: Active

Question: And the pIC50 [5]?
Answer: 4.92

Question: And the Activity [6]?
Answer: Active

Question: Which results are given for `O=[N+]([O-])c1ccc2c(c1)C(c1ccccc1Cl)=Nc1c[nH]nc1N2`?
Answer: inhibition (Thermotoga maritima [2]): 98.1%; pIC50 [3]: 3.80; Activity (Thermotoga maritima [4]): Active; pIC50 [5]: 4.58; Activity [6]: Active

Question: Which inhibition (Thermotoga maritima [2]) does the source give for `CONC1=NC(=O)/C(=C/c2ccc3ncccc3c2)S1` here?
Answer: 90.1%

Question: And the pIC50 [3]?
Answer: 4.57

Question: And the pIC50 [1]?
Answer: 3.91

Question: What about the pIC50 [5] of the same compound?
Answer: 4.67

Question: With `Nc1ncnc2c1ncn2[C@@H]1O[C@H](COP(=O)(O)OP(=O)(O)NP(=O)(O)O)[C@@H](O)[C@H]1O` as the compound, how does the pIC50 [1] read?
Answer: 4.32

Question: For `Fc1ccc(-c2c(-c3ccncc3)[nH]c3cccnc23)cc1`, which inhibition (Thermotoga maritima [2]) is on record?
Answer: 6.5%

Question: With `Fc1ccc(-c2c(-c3ccncc3)n(CCN3CCOCC3)c3cccnc23)cc1` as the compound, how does the inhibition (Thermotoga maritima [2]) read?
Answer: 4.8%

Question: Which results are given for `O=C1C(c2c[nH]c3ccccc23)=C(c2c[nH]c3ccccc23)C(=O)N1O`?
Answer: inhibition (Thermotoga maritima [2]): 81.2%; pIC50 [3]: < 3.52; Activity (Thermotoga maritima [4]): Active; pIC50 [5]: 4.02; Activity [6]: Active

Question: With `Fc1ccc(-c2c(-c3ccncc3)[nH]c3nccnc23)cc1` as the compound, how does the Activity (Pseudomonas aeruginosa [7]) read?
Answer: inactive

Question: And the inhibition (Thermotoga maritima [2])?
Answer: 79.9%

Question: What about the Activity (Pseudomonas aeruginosa [8]) of the same compound?
Answer: inactive

Question: What about the pIC50 [3] of the same compound?
Answer: 4.65

Question: What about the pIC50 [1] of the same compound?
Answer: 3.99

Question: What about the Activity (Staphylococcus aureus [9]) of the same compound?
Answer: inactive

Question: What about the pIC50 [10] of the same compound?
Answer: 5.20

Question: And the Activity (Staphylococcus aureus [11])?
Answer: inactive

Question: What about the pIC50 [5] of the same compound?
Answer: 4.63

Question: What about the pIC50 [12] of the same compound?
Answer: 5.57

Question: With `COc1cc[nH]c1/C=C1\C(=O)Nc2ccc([N+](=O)[O-])c(C3CC[C@@H](O)C3)c21` (stereo partly specified) as the compound, how does the inhibition (Thermotoga maritima [2]) read?
Answer: 66.3%

Question: What about the pIC50 [3] of the same compound?
Answer: 4.89

Question: And the Activity (Thermotoga maritima [4])?
Answer: Active

Question: What about the pIC50 [5] of the same compound?
Answer: 4.92

Question: And the Activity [6]?
Answer: Active

Question: For `OCCn1c(-c2ccncc2)c(-c2ccc(F)cc2)c2ncccc21`, which inhibition (Thermotoga maritima [2]) is on record?
Answer: 5.8%

Question: For `Cn1cc(C2=C(c3cccc(NCC(O)CO)c3)C(=O)NC2=O)c2cc(Cl)ccc21` (stereo unspecified), which inhibition (Thermotoga maritima [2]) is on record?
Answer: 79.2%

Question: And the pIC50 [3]?
Answer: 4.61

Question: What about the Activity (Thermotoga maritima [4]) of the same compound?
Answer: Active

Question: And the pIC50 [5]?
Answer: 4.66

Question: What about the Activity [6] of the same compound?
Answer: Active

Question: Which results are given for `Cc1cc(C)c2c(n1)sc1c(N)ncnc12`?
Answer: inhibition (Thermotoga maritima [2]): 73.7%; pIC50 [3]: 4.37; pIC50 [1]: 4.00; pIC50 [5]: 4.42

Question: With `Cn1c(-c2ccncc2)c(-c2ccc(F)cc2)c2ncccc21` as the compound, how does the inhibition (Thermotoga maritima [2]) read?
Answer: 15%

Question: Which results are given for `CNc1ncc2cc(Oc3ccc(F)cc3F)c(=O)n(C)c2n1`?
Answer: inhibition (Thermotoga maritima [2]): 74.7%; pIC50 [3]: 4.82; pIC50 [1]: 3.97; Activity (Thermotoga maritima [4]): Active; pIC50 [5]: 4.72; Activity [6]: Active
